CRFR2-BP antag: CRF-BP/CRF-R2 complex antagonism; hit rate 0.59% among 350,000; inhibition, % at 11.8 µM; HEK293 CRF-R2/CRF-BP, CRF-induced calcium fluorescence; AID 588475;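 active = inhibition of the ligand-induced calcium signal above about 50% at the single tested concentration, limit read from the data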
TMEM16A act: activators or potentiators of mouse TMEM16A chloride channel | hit rate 0.3% among 340,000 | AID 623877 | Q8BHY3 | B-score at 10 µM | HEK293 TMEM16A/YFP-H148Q/I152L, iodide quench fluorescence; stronger effect = lower value;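 active = fluorescence-ratio B-score plate-corrected deviation score at least 3 library SD below zero, with starting fluorescence score within 5 deviations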;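 note: channel opened by trigger with iodide after compound preincubation; score built on the fluorescence ratio of max minus min over baseline; more negative score means more quench and so TMEM16A activation or potentiation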
TAAR1 antag: antagonists of human TAAR1 | Q96RJ0 | CHO RD-HGA16 TAAR1, Fluo-8 calcium fluorescence, antagonist | inhibition, % at 3 µM | hit rate 1.5% among 360,000 | AID 624466;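 active = inhibition above a per-plate cutoff, the mean inhibition of test compounds on that plate plus 3 SD, cut at about 49% in these data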;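 note: 0% = DMSO plus EC80 beta-PEA response and 100% = DMSO alone without agonist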
Target sequence (Q96RJ0 whole entry, looked up): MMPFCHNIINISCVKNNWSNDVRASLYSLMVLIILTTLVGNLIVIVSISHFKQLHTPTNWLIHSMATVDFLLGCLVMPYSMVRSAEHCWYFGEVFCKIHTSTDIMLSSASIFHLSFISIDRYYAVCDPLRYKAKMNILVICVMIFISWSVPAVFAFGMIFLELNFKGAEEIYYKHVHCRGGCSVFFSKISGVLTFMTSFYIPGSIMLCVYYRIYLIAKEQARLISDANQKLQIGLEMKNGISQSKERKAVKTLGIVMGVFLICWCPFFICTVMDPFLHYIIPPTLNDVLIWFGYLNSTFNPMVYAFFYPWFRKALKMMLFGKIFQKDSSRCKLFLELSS
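Test system: CHO RD-HGA16 cells bearing hTAAR1 | Reagent: β-PEA, EC80 | Compound dosing: 3 µM, single point | Schedule: Dye loading 75 min at 37 °C, then 30 min room temperature | Signal: Calcium fluorescence with Fluo-8 | Evaluation: Percent inhibition of PEA-evoked calcium signal, max/basal emission ratio | Control set: DMSO-only wells and EC80 β-PEA-stimulated wells | Repeats: Singlicate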
CRFR2-BP ag: CRF-BP/CRF-R2 complex agonism | HEK293 CRF-R2/CRF-BP, calcium dye fluorescence (FLIPR); percent of saturating CRF peptide response | activation, % at 13.2 µM | hit rate 0.46% among 350,000;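 active = activation of at least 50%, plus an integration ratio under a set limit after plate pattern correction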;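 note: plate controls were neutral control wells without compound for no effect and CRF at EC100 for full effect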
TAAR1 ag: human TAAR1 agonism; Q96RJ0; CHO RD-HGA16 TAAR1, Fluo-8 calcium fluorescence; vehicle wells 0%, saturating PEA agonist 100%; activation, % at 3 µM; hit rate 0.99% among 360,000; AID 624467;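 active = activation above the mean activation of all test compounds in the run plus 3 SD, cut at about 38% in these data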
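System: CHO-derived RD-HGA16 cells with stable Gα16 and human TAAR1. Times: 17-24 h plating, Fluo-8 75 min 37 °C, 30 min RT. Measured by: calcium-sensitive Fluo-8 signal, excitation 470-495, emission 515-575 nm. Read-out basis: % activation relative to PEA EC100 response. Control set: DMSO and PEA EC100. Repeats: no replicates (n 1).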
TMEM16A inh: mouse TMEM16A channel inhibition, primary screen. normalized B-score (activity score, 25-100; higher = stronger inhibition) at 10 µM. AID 588511. hit rate 1.2% among 310,000. HEK293 TMEM16A/YFP iodide influx fluorescence, ionomycin;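 active = ratio plate-corrected score three or more library SD toward inhibition, starting fluorescence score within five deviations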;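 note: score derived from kinetic fluorescence span divided by baseline fluorescence per well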
* = called active by the depositor; i = inactive; . = not tested or not shown. Rows were chosen to be rich in hits. Some 3.9% of all compounds tested hit in one or more screens of this group.

SMILES	CRFR2-BP antag	TMEM16A act	TAAR1 antag	CRFR2-BP ag	TAAR1 ag	TMEM16A inh
Cc1cc(NC(=O)C(C)C)ncc1NC(=O)c1ccco1	.	i	-20	.	1	i
CCc1c(C#N)c(SCCC(=O)Nc2cccc(OC)c2)nc2c1C(=O)CC(C)(C)C2	-36	i	58*	4	17	i
Oc1[nH]c2ccccc2c1N=Nc1ccccc1Cl	-97	i	6	124*	17	.
CCOc1ccc(S(=O)(=O)Nc2nc3ccccc3nc2N2CCN(C)CC2)cc1	4	i	-6	2	6	i
CCn1cc(C(=O)N[C@@H](CCSC)C(=O)NCCCn2ccnc2)c(=O)c2cc3c(cc21)OCO3	-5	i	3	1	0	i
COc1cc(/C=C2\C(=O)ON=C2c2ccc(Cl)cc2)ccc1O	31	-5.9*	9	26	5	i
O=C(Nc1cccc2ccccc12)N1CC=CCC1	88*	i	-7	0	-2	i
Cc1cc(=O)oc2cc(O)cc(OCc3ccccc3)c12	7	i	2	-6	5	.
O=C(NC(=S)Nc1ccccc1N1CCCC1)c1ccco1	9	-6.9*	-9	5	6	i
O=C(c1ccc([N+](=O)[O-])cc1)N(Cc1ccc(Cl)cc1Cl)N1C(=O)CCCC1=O	-103	i	15	53*	2	i
CCC1C2CN(C(C)=O)CC=C2C(C#N)=C(N)C1(C#N)C#N (stereo not given)	-3	i	-6	-1	4	i
Cc1cc(C#Cc2c(-c3ccccc3)n(C)c3ccccc23)ccc1F	-21	i	0	24	1	i
CN(C)CCCNC(=O)COc1ccc(Br)cc1Cl	1	i	2	-1	0	i
N#Cc1c(CSCC(=O)O)cc(=O)n2c1[nH]c1ccccc12	-16	i	8	-1	-2	i
COc1ccc2nc3cc(Cl)ccc3c(C#N)c2c1	-5	-7.2*	-19	17	2	i
CCOC(=O)c1cnc2c(C#N)c(C)nn2c1C	2	-23*	7	-3	15	i
CN1CCCN(C(=O)CNC(=O)c2ccccc2Br)CC1	-25	i	-12	3	4	.
NC(COCc1ccccc1)c1csc(Nc2ccc(C(=O)c3ccccc3)cc2)n1 (stereo not given)	.	.	43	.	50*	.
COc1ccc(CNC(=O)CN2CCN(S(=O)(=O)c3cc(Br)ccc3Br)CC2)cc1OC	60*	i	26	-1	10	.
C[C@@H]1COC(=O)[C@H](CC(=O)OC(C)(C)C)C/C=C\C[C@H](CC(=O)N(CCO)Cc2ccccc2)C(=O)N1	13	i	17	0	5	.
CCOC(=O)c1c(NC(=O)CN2CCN(S(=O)(=O)c3cc(Cl)ccc3Cl)CC2)sc(C(=O)N(C)C)c1C	8	.	26	2	-2	.
CCCCCC(=O)NNC(=O)c1ccc(F)cc1	53*	i	-4	0	1	i
Cc1ccc(NC(=O)c2ccc3c(c2)OCCO3)cc1C	1	i	8	0	2	i
Cc1ccc(C(C)C)cc1OCC(=O)N/N=C/c1ccc2c(c1)OCCO2	6	i	-12	-3	6	100*
O=S(=O)(Oc1ccc(Cl)cc1)c1cccc2cccnc12	-1	i	-27	0	-3	i
CCOC(=O)c1c(CC(C)C)csc1N	55*	i	1	-3	6	i
COc1ccccc1N1CCN(C(=O)c2onc(C)c2Cl)CC1	-5	-7.7*	-3	0	0	i

Bioassay records from PubChem.
